Source: ChEMBL document CHEMBL4028865, “Targeted Polypharmacology: Discovery of a Highly Potent Non-Hydroxamate Dual Matrix Metalloproteinase (MMP)-10/-13 Inhibitor” (J Med Chem, 2017)
pIC50: −log10 of the molar value.

Legend:
[1] = biological target: T1, Stromelysin-2 (Homo sapiens, UniProt P09238); experiment: Inhibition of MMP10 (unknown origin) assessed as residual activity at 10 uM using (5-FAM/QX) FRET peptide as substrate by fluorescence assay relative to control
Method in brief: (§1)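 Residual enzyme activity read at a single 10 μM inhibitor concentration, in duplicate. Fluorescence assay on cleavage of the QXL520/5-FAM FRET peptide. Buffer was 50 mM HEPES pH 7.5 with 10 mM CaCl₂, 0.01% Brij-35 and 0.1 mg/ml BSA. GM6001 served as control inhibitor. Same assay system as the IC50 determinations.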
Target sequence in this assay (P09238 99-476 limits assumed): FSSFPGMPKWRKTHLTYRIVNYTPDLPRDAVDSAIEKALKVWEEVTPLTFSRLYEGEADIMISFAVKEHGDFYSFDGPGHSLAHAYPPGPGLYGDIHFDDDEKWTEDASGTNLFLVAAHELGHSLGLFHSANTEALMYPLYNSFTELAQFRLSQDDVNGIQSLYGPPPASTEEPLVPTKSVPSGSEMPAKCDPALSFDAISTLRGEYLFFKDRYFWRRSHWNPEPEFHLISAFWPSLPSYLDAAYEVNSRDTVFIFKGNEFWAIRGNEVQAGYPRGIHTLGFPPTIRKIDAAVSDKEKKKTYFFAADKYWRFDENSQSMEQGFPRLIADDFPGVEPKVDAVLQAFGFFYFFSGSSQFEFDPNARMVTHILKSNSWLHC

[2] = biological target: T2, Collagenase 3 (Homo sapiens, UniProt P45452); experiment: Inhibition of C-terminal tagged human recombinant MMP13 catalytic domain expressed in Escherichia coli assessed as residual activity at 10 uM using (5-FAM/QX) FRET peptide as substrate by fluorescence assay relative to control; method in brief: as §1
[3] = biological target: T1, Stromelysin-2; experiment: Inhibition of MMP10 (unknown origin) assessed using (5-FAM/QX) FRET peptide as substrate by fluorescence assay; details: for pIC50: read-out: IC50; for IC50: read-out: pIC50 (converted)
Method in brief: (§2)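 IC50 from 10 concentrations in 3-fold dilution, starting at 10 μM or 100 μM, with two to six replicates. Run only for compounds leaving under 20% residual activity at 10 μM. Fluorescence read-out of QXL520/5-FAM FRET peptide cleavage in 50 mM HEPES pH 7.5, 10 mM CaCl₂, 0.01% Brij-35 and 0.1 mg/ml BSA. Four-parameter least-squares fit; GM6001 as control.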
Target sequence in this assay (P09238 whole entry): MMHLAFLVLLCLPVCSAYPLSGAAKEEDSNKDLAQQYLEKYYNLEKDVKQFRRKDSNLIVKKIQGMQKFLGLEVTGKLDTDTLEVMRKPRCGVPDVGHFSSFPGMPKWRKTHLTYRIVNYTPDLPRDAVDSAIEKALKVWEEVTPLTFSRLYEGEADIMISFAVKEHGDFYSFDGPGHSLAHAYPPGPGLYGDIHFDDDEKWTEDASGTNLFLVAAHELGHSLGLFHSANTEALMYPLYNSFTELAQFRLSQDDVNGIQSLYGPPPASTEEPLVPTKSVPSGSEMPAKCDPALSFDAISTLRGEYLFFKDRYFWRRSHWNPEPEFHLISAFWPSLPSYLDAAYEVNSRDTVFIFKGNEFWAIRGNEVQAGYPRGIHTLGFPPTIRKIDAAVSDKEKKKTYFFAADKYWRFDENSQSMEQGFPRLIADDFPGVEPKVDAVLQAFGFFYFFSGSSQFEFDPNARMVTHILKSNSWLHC

[4] = biological target: T2, Collagenase 3; experiment: Inhibition of C-terminal tagged human recombinant MMP13 catalytic domain expressed in Escherichia coli using (5-FAM/QX) FRET peptide as substrate by fluorescence assay; details: for pIC50: read-out: IC50; for IC50: read-out: pIC50 (converted); method in brief: as §2
[5] = biological target: T3, Interstitial collagenase (Homo sapiens) (UniProt P03956); experiment: Inhibition of MMP1 (unknown origin) assessed as residual activity at 10 uM using (5-FAM/QX) FRET peptide as substrate by fluorescence assay relative to control; method in brief: as §1
T3 sequence (whole entry): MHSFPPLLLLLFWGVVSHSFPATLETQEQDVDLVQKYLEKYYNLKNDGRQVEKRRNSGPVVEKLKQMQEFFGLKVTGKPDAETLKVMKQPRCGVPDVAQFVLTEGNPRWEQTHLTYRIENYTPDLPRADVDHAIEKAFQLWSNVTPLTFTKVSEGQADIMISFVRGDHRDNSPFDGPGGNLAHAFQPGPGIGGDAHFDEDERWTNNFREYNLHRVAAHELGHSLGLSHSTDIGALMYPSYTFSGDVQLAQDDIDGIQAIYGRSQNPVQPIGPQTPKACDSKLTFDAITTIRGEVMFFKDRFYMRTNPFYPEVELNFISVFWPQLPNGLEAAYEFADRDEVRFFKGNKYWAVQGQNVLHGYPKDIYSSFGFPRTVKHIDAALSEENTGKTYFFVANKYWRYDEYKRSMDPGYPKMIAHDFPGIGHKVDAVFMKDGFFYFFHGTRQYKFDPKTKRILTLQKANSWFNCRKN

[6] = biological target: 72 kDa type IV collagenase (Homo sapiens) (UniProt P08253); experiment: Inhibition of C-terminal tagged human recombinant MMP2 catalytic domain expressed in Escherichia coli assessed as residual activity at 10 uM using (5-FAM/QX) FRET peptide as substrate by fluorescence assay relative to control; method in brief: as §1
[7] = biological target: Stromelysin-1 (Homo sapiens) (UniProt P08254); experiment: Inhibition of C-terminal tagged human recombinant MMP3 catalytic domain expressed in Escherichia coli assessed as residual activity at 10 uM using (5-FAM/QX) FRET peptide as substrate by fluorescence assay relative to control; method in brief: as §1
[8] = biological target: T4, Matrilysin (Homo sapiens) (UniProt P09237); experiment: Inhibition of C-terminal tagged human recombinant MMP7 catalytic domain expressed in Escherichia coli assessed as residual activity at 10 uM using (5-FAM/QX) FRET peptide as substrate by fluorescence assay relative to control; method in brief: as §1
T4 sequence (whole entry): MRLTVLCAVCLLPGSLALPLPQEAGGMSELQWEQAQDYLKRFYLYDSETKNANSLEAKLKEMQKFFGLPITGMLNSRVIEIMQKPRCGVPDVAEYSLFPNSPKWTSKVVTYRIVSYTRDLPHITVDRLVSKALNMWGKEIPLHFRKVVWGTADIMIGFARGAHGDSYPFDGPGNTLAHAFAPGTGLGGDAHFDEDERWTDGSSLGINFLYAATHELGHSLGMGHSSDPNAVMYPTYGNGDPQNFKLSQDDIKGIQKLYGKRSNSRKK

[9] = biological target: Neutrophil collagenase (Homo sapiens) (UniProt P22894); experiment: Inhibition of MMP8 (unknown origin) assessed as residual activity at 10 uM using (5-FAM/QX) FRET peptide as substrate by fluorescence assay relative to control; method in brief: as §1
[10] = biological target: Matrix metalloproteinase-9 (Homo sapiens) (UniProt P14780); experiment: Inhibition of MMP9 (unknown origin) assessed as residual activity at 10 uM using (5-FAM/QX) FRET peptide as substrate by fluorescence assay relative to control; method in brief: as §1
[11] = biological target: Macrophage metalloelastase (Homo sapiens) (UniProt P39900); experiment: Inhibition of C-terminal tagged human recombinant MMP12 catalytic domain expressed in Escherichia coli assessed as residual activity at 10 uM using (5-FAM/QX) FRET peptide as substrate by fluorescence assay relative to control; method in brief: as §1
[12] = biological target: Matrix metalloproteinase-14 (Homo sapiens) (UniProt P50281); experiment: Inhibition of C-terminal tagged human recombinant MMP14 catalytic domain expressed in Escherichia coli assessed as residual activity at 10 uM using (5-FAM/QX) FRET peptide as substrate by fluorescence assay relative to control; method in brief: as §1

Stromelysin-1 (Homo sapiens), sequence (P08254 100-477 limits assumed): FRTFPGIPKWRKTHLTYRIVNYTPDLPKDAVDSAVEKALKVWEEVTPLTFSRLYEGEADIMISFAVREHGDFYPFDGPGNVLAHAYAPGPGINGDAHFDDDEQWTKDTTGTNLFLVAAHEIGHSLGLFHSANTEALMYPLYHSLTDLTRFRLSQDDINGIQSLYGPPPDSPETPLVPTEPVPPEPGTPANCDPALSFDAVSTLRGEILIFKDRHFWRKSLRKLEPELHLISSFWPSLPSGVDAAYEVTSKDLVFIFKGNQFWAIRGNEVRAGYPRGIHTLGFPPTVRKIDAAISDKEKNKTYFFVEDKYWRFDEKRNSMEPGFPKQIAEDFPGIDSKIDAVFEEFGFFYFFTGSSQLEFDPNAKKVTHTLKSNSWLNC
Matrix metalloproteinase-9 (Homo sapiens), sequence (P14780 whole entry, the tested form may be a part): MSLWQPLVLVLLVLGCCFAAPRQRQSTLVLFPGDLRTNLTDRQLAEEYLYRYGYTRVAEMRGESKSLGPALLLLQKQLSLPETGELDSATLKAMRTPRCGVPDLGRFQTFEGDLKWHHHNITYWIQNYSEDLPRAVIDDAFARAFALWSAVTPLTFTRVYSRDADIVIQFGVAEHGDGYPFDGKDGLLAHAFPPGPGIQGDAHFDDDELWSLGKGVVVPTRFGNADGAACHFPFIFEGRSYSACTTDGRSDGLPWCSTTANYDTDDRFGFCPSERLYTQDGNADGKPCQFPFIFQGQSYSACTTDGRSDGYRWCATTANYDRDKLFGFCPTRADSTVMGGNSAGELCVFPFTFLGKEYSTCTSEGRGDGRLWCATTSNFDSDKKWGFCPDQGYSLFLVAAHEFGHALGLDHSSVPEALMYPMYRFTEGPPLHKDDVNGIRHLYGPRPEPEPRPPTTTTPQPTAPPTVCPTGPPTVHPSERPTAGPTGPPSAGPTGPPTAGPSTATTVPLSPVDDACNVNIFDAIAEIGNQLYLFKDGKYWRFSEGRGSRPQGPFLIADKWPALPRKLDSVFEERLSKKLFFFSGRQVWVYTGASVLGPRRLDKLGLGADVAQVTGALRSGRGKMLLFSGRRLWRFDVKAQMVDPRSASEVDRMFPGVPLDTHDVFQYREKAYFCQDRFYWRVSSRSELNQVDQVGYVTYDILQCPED
Macrophage metalloelastase (Homo sapiens), sequence (P39900 106-470 limits assumed): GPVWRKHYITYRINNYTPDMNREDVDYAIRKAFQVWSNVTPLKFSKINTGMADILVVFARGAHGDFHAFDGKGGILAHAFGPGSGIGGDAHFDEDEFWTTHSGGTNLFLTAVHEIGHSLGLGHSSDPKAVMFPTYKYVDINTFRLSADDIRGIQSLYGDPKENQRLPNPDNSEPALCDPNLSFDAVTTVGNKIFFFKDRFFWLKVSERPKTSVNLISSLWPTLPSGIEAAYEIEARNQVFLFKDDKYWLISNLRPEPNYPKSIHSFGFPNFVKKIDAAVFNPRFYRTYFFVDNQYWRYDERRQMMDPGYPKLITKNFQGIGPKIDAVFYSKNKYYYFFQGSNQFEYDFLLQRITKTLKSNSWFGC
72 kDa type IV collagenase (Homo sapiens), sequence (P08253 110-660 limits assumed): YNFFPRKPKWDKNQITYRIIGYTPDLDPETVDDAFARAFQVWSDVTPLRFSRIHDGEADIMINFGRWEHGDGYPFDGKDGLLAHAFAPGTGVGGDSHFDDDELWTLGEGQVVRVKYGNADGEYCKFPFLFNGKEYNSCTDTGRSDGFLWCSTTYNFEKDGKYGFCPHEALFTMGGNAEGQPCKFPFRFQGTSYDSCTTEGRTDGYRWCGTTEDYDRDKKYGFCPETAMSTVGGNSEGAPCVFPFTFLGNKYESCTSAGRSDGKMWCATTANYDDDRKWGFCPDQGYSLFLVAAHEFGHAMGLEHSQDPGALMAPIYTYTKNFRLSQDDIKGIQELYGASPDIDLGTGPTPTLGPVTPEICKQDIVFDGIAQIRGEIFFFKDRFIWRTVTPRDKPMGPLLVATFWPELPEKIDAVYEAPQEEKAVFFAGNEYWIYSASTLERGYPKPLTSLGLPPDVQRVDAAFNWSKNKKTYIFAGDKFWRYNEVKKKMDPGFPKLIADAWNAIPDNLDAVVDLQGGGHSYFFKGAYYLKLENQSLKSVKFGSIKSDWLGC
Neutrophil collagenase (Homo sapiens), sequence (P22894 101-467 limits assumed): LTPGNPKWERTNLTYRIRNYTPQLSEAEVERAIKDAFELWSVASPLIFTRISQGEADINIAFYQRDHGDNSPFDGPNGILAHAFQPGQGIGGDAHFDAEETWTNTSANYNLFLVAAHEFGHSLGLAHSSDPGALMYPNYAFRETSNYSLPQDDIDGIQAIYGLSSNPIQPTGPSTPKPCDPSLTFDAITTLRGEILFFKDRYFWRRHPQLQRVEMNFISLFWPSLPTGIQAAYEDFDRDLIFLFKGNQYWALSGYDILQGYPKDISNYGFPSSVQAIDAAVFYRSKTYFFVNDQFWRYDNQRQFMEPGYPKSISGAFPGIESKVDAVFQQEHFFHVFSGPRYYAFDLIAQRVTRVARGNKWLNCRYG

Activity [1]	Activity [2]	pIC50 [3]	IC50 [3]	pIC50 [4]	IC50 [4]	SMILES	also measured
15.7%	1.2%	5.71	759 to 1700 nM	7.18	16.2 to 36.3 nM	COc1cc(CNC(=O)C#Cc2cn(Cc3ccc(S(=O)(=O)N4CCOCC4)cc3)c(=O)[nH]c2=O)ccc1F	
30.8%	5.9%					COc1cc(CNC(=O)C#Cc2cn(Cc3ccc(C(=O)NC4CC4)cc3)c(=O)[nH]c2=O)ccc1F	
21.9%	3.9%					COC(=O)[C@H](CO)NC(=O)c1ccc(Cn2cc(C#CC(=O)NCc3ccc(F)c(OC)c3)c(=O)[nH]c2=O)cc1	
19.6%	2.2%	6.96	67.6 to 112 nM	7.85	10.2 to 11.7 nM	COc1cc(CNC(=O)C#Cc2cn(Cc3ccc(S(=O)(=O)NC4CC4)cc3)c(=O)[nH]c2=O)ccc1F	
26.6%	0.4%					COc1cc(CNC(=O)C#Cc2cn(Cc3ccc(C(=O)N[C@H](C)C(=O)O)cc3)c(=O)[nH]c2=O)ccc1F	
14.3%	2.1%	6.31	245 to 437 nM	7.49	15.1 to 34.7 nM	COC(=O)CNS(=O)(=O)c1ccc(Cn2cc(C#CC(=O)NCc3ccc(F)c(OC)c3)c(=O)[nH]c2=O)cc1	
17.5%	1.8%	5.69	1260 to 4900 nM	6.76	209 to 219 nM	COC(=O)[C@H]1CCCN1C(=O)c1ccc(Cn2cc(C#CC(=O)NCc3ccc(F)c(OC)c3)c(=O)[nH]c2=O)cc1	
10.4%	0.8%	6.15	501 to 832 nM	7.85	7.76 to 15.1 nM	COc1cc(CNC(=O)C#Cc2cn(Cc3ccc(C(=O)N[C@@H](CO)C(=O)O)cc3)c(=O)[nH]c2=O)ccc1F	
52.8%	12.2%					COC(=O)CNC(=O)c1ccc(Cn2cc(C#CC(=O)NCc3ccc(F)c(OC)c3)c(=O)[nH]c2=O)cc1	
56.6%	14.2%					COc1cc(CNC(=O)C#Cc2cn(Cc3ccc(C(=O)NC(C)C)cc3)c(=O)[nH]c2=O)ccc1F	
2.8%	0.4%	7.51	24.5 to 29.5 nM	8.30	3.63 to 5.5 nM	COc1cc(CNC(=O)C#Cc2cn(Cc3ccc(-c4cnco4)cc3)c(=O)[nH]c2=O)ccc1F	Activity [5]: 100%; Activity [6]: 100%; Activity [7]: 37.3%; Activity [8]: 87.1%; Activity [9]: 96.7%; Activity [10]: 97.8%; Activity [11]: 88.5%; Activity [12]: 97.6%
77%	5.6%					COc1cc(CNC(=O)C#Cc2cn(Cc3ccc(C(=O)N[C@H](CO)C(=O)O)cc3)c(=O)[nH]c2=O)ccc1F	
		6.45	309 to 407 nM	9.72	0.138 to 0.275 nM	COc1cccc(CNC(=O)c2nc3scc(COCc4ccc(C(=O)O)cc4)c3c(=O)[nH]2)c1 [T-26c]	
14.2%	2.6%	6.46	275 to 398 nM	7.24	44.7 to 72.4 nM	COc1cc(CNC(=O)C#Cc2cn(Cc3ccc(C(=O)NCCO)cc3)c(=O)[nH]c2=O)ccc1F	
28.5%	0.8%					COc1cc(CNC(=O)C#Cc2cn(Cc3ccc(C(=O)N[C@@H](C)C(=O)O)cc3)c(=O)[nH]c2=O)ccc1F	
13.9%	4.4%	5.92	4790 to 18200 nM	6.95	77.6 to 162 nM	COc1cc(CNC(=O)C#Cc2cn(Cc3ccc(C(N)=O)cc3)c(=O)[nH]c2=O)ccc1F	
47.9%	5.8%					COc1cc(CNC(=O)C#Cc2cn(Cc3ccc(S(=O)(=O)N(C)C)cc3)c(=O)[nH]c2=O)ccc1F	
18%	4.6%	6.30	457 to 562 nM	6.89	100 to 158 nM	COC(=O)c1ccc(Cn2cc(C#CC(=O)NCc3ccc(F)c(OC)c3)c(=O)[nH]c2=O)cc1	
6.9%	1.7%	6.88	51.3 to 141 nM	7.59	12 to 20.9 nM	COc1cc(CNC(=O)C#Cc2cn(Cc3ccc(S(=O)(=O)NC(C)(C)C)cc3)c(=O)[nH]c2=O)ccc1F	
15.4%	7.5%	6.20	479 to 832 nM	7.07	67.6 to 112 nM	CNC(=O)c1ccc(Cn2cc(C#CC(=O)NCc3ccc(F)c(OC)c3)c(=O)[nH]c2=O)cc1	
		5.08				O=C(O)CCCOc1cccc(CNC(=O)C#Cc2cn(Cc3ccc(C(=O)O)cc3)c(=O)[nH]c2=O)c1	
7.1%	1.4%	6.61	186 to 589 nM	7.05	70.8 to 110 nM	COc1cc(CNC(=O)C#Cc2cn(Cc3ccc(C(=O)N(C)C)cc3)c(=O)[nH]c2=O)ccc1F	
68.9%	1.9%					COc1cc(CNC(=O)C#Cc2cn(Cc3ccc(C(=O)N4CCC[C@@H]4C(=O)O)cc3)c(=O)[nH]c2=O)ccc1F	
15.5%	2.5%	6.12	490 to 1070 nM	6.83	102 to 195 nM	COC(=O)[C@H](C)NC(=O)c1ccc(Cn2cc(C#CC(=O)NCc3ccc(F)c(OC)c3)c(=O)[nH]c2=O)cc1	
68.6%	5.1%					COc1cc(CNC(=O)C#Cc2cn(Cc3ccc(C(=O)NCC(=O)O)cc3)c(=O)[nH]c2=O)ccc1F	
55.7%	13.3%					COc1cc(CNC(=O)C#Cc2cn(Cc3ccc(C(=O)NC(C)(C)C)cc3)c(=O)[nH]c2=O)ccc1F	
12.8%	1.8%	6.27	407 to 676 nM	7.46	25.7 to 40.7 nM	CNS(=O)(=O)c1ccc(Cn2cc(C#CC(=O)NCc3ccc(F)c(OC)c3)c(=O)[nH]c2=O)cc1	
10.2%	2.2%	6.83	67.6 to 141 nM	7.60	15.1 to 34.7 nM	COc1cc(CNC(=O)C#Cc2cn(Cc3ccc(S(=O)(=O)NC(C)C)cc3)c(=O)[nH]c2=O)ccc1F	
19.1%	3.9%	5.13	4790 to 18200 nM	6.59	204 to 324 nM	COc1cc(CNC(=O)C#Cc2cn(Cc3ccc(S(N)(=O)=O)cc3)c(=O)[nH]c2=O)ccc1F	
